High-throughput results (PubChem BioAssay)
SENP1 FRET inh: SENP1 (human) catalytic domain inhibition; Q9P0U3; recombinant SENP1 catalytic domain, CyPet-SUMO1-YPet FRET cleavage; AID 624204; 360,000 compounds, 0.21% hits; inhibition, % at 10 µM;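 active = inhibition at least 30% at 10 µM, raw YFP signal under a set limit, fluorescence ratio 0.5 to 1.5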
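material = recombinant human SENP1 catalytic domain, His6-tagged | quantity = 20 pM enzyme | reagent = 25 nM SUMO1 FRET substrate | compound dosing = 10 µM single point, 0.5% DMSO | timing = 50 min enzyme reaction, room temperature, light-protected | detection = FRET, CFP and YFP emission | control set = no-enzyme low, enzyme-DMSO high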
GRIN3A LBD mod: modulates the human NR3A ligand-binding domain; Tm shift relative to glycine control, % at 25 µM; 340,000 compounds, 2.5% hits; NR3A LBD differential scanning fluorimetry, Tm shift; 0% = protein alone, 100% = glycine-bound protein;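 active = melting temperature shift of at least 10% of the positive control shift, at one fixed dose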
iPSC survival up: hiPSC single-cell survival enhancement. ATPlite luminescence; 100% = ROCK inhibitor wells, 0% = DMSO. survival enhancement, % at 20 µM. 360,000 compounds, 0.044% hits; in the data active = survival enhancement above about 18%;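 also: cells exposed to compounds for 16 hours before the ATP read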
H9c2 protect: protects H9c2 cardiomyocytes from peroxide injury. 360,000 compounds, 0.63% hits. AID 588492. protection from H2O2 cell death, % at 20 µM. H2O2 injury protection, ATPLite, 2 h;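 active = compounds giving at least 50% protection of heart cells from peroxide-induced death in the single-dose screen, raw or plate-pattern-corrected value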
FAS-TE inh: FAS thioesterase (human) inhibition | recombinant FAS-TE, OMFH fluorogenic substrate, fluorescence endpoint | P49327 | 360,000 compounds, 0.67% hits | inhibition, % at 15 µM;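 active = compounds whose normalised, plate-corrected inhibition of enzyme fluorescence in the single-dose primary screen is 50% or more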
Arrestin-AP2 inh: human beta-arrestin and AP2 interaction inhibition; FITC-arrestin peptide / GST-AP2 beads, flow cytometry; AP2 beta2 appendage carries R879A mutation; inhibition, % at 10 µM; 340,000 compounds, 0.31% hits;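 active = inhibition above a set limit, near 3 SD of compounds lacking own fluorescence, cut at about 54% in these data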
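Material – GST-tagged AP2 beta2-adaptin appendage (R879A) on 4 µm glutathione beads · Probe or stimulus – fluorescein-tagged arrestin peptide at 50 nM final · Timing – 12 min plus 1 h, RT · Detection – bead flow cytometry, FITC channel · Read-out basis – inhibition as reduced fluorescein signal on beads, percent · Medium – PBS plus Tween 20 (0.05%) and BSA (0.1%)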
A number is an active result; - = inactive; . = not tested or not shown. An excerpt weighted towards active compounds, which were near 4% of everything screened.

SMILES	SENP1 FRET inh	GRIN3A LBD mod	iPSC survival up	H9c2 protect	FAS-TE inh	Arrestin-AP2 inh
CCCc1c(-c2ccc(F)cc2F)ncn1Cc1cccc(-c2ccccc2)c1	-	.	.	.	.	.
O=C1/C(=C/c2ccc([N+](=O)[O-])cc2)C=C(c2ccccc2)N1c1ccc(O)cc1	-	-	-	-	-	-
O=C(N/N=C/c1cc(Br)ccc1OC(=O)c1ccc(Br)cc1)c1ccncc1	-	-	-	-	-	-
COc1ccc(NC(=O)c2ccc(N3C(=O)C4CC=C(Cl)CC4C3=O)cc2)cc1 (configuration not stated)	-	18	-	-	-	-
COc1ccc(C(=O)Nc2ccc(NC(=O)c3cnccn3)cn2)cc1	-	14	-	-	-	-
CC(C)C[C@H]1CNC(=O)C(=O)N1C[C@@H]1CCCN1C[C@H](Cc1ccc(O)cc1)N1C[C@H](Cc2ccccc2)N(CC2CCCCC2)C(=O)C1=O	-	.	-	.	-	.
O=C(CSc1ccc(-c2ccccn2)nn1)N1CCCc2ccccc21	-	-	-	52	-	-
Cc1nnc(N=c2ssnc2Cl)o1	-	21	-	-	-	-
COc1ccc(N2C(=O)C3CC=C(Cl)CC3C2=O)cc1 (configuration not stated)	-	-	-	-	-	-
CCCCN1CC(COCc2ccccc2)Oc2cccc(OCc3ccc(OC)cc3)c2S1(=O)=O (configuration not stated)	-	.	-	-	-	.
CCOC(=O)[C@]12CCCC=C1N(CCC1=CCCCC1)C(=O)[C@H](CC(=O)NCc1ccc(OC)c(OC)c1)C2	-	.	.	.	.	.
COc1ccc(CN(C)C(=O)/C=C/[C@H]2O[C@@H](n3cnc4c(N)ncnc43)[C@H](O)[C@@H]2O)cc1OC	-	.	-	-	-	.
CC1=C2C3OC(=O)C(C)C3CCC2(C)C=C(Br)C1=O (configuration not stated)	-	.	-	-	-	.
Cc1ccc(NS(=O)(=O)c2ccc(Cl)c(C(=O)Nc3ccccc3-c3nc4ccccc4[nH]3)c2)cc1C	-	34	-	-	-	-
CCn1c(SCC(=O)Nc2nc(C)c(C)s2)nnc1-c1cccnc1	-	-	-	-	-	-
Cc1cccc(OCCNc2ccc([N+](=O)[O-])cn2)c1	-	-	-	-	-	-
COc1ccc2c(Cl)cc(NC(=O)Nc3c(C)cccc3C)nc2c1	-	.	-	-	-	.
C(=N\Nc1nc2ccccc2[nH]1)/c1cccc2nccnc12	-	-	-	51	-	-
O=C(/C=C/c1cccs1)c1ccc(NC(=O)c2cccc(Br)c2)cc1	-	27.1	-	-	-	-
CCc1ccc(N=C2NC(=O)/C(=C/c3cc(Br)c(OCC(=O)O)c(OC)c3)S2)cc1	-	-	-	-	-	-
Oc1[nH]c(=S)sc1/C=C1\C(c2ccccc2)=Nc2ccccc21	-	16	-	-	-	-
O=C(Nc1ccc(C(=O)O)cc1)/C(=C\C=C\c1ccccc1)NC(=O)c1ccc(Br)cc1	-	-	-	-	-	-
CCCNC(=O)C1(C)CCN(C(=O)c2cccc(C(F)(F)F)c2)C1 (configuration not stated)	-	.	-	-	-	.
COc1ccc(O)c(-c2cc(-c3cccc(Br)c3)n[nH]2)c1	-	16	-	-	-	-
CCOc1ccc(NC(=O)CN2C(=O)NC(CCc3ccccc3)C2=O)cc1OCC (configuration not stated)	-	-	-	-	-	-
SMILES	SENP1 FRET inh	GRIN3A LBD mod	iPSC survival up	H9c2 protect	FAS-TE inh	Arrestin-AP2 inh
COc1ccc(NC(=O)c2cccc(N3C(=O)C4C5C=CC(C6CC56)C4C3=O)c2)cc1 (configuration not stated)	-	23	-	-	-	-
O=S(=O)(N/N=C/c1ccc(OC2CSC2)cc1)c1ccccc1	-	-	-	-	-	-
CC(C)CC(COCc1cccc(Cl)c1)N1CCN(C(=O)c2ccc(C(F)(F)F)cc2)CCC1=O (configuration not stated)	-	-	-	-	-	-
CCc1ccc(N=Nc2ccc(O)c3[nH]cnc23)cc1	76	-	-	-	-	-
CCOC(=O)c1nn(-c2cccc(Cl)c2)c2nc(Nc3ccccc3)cc(=O)n12	-	-	-	-	-	-
Cc1cccc(NC(=O)c2sc3nc(-c4ccccc4)cn3c2C)n1	-	-	-	-	-	-
